Measurements reported in the EternaBench riboswitch data.

System: MS2 coat protein
Assay: apparent Kd, MS2 coat protein; higher = weaker binding; RNA-MaP array
Method in brief: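 For each design, the apparent Kd is the median of binding-curve fits across its clusters. Designs measured on fewer than 10 clusters were dropped. The RNAs were transcribed from sequenced DNA templates on an Illumina sequencing chip and incubated at room temperature, with or without input ligand, with fluorescently labeled MS2 coat protein at 1.5 nM to 3 μM.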

[1] = designed as: OFF switch for flavin mononucleotide, no ligand
[2] = ligand present: flavin mononucleotide, designed as: OFF switch for flavin mononucleotide
[3] = designed as: ON switch for flavin mononucleotide, no ligand
[4] = ligand present: flavin mononucleotide, designed as: ON switch for flavin mononucleotide
[5] = designed as: OFF switch for theophylline, no ligand
[6] = ligand present: theophylline, designed as: OFF switch for theophylline
[7] = designed as: ON switch for theophylline, no ligand
[8] = ligand present: theophylline, designed as: ON switch for theophylline
[9] = designed as: ON switch for tryptophan, no ligand
[10] = ligand present: tryptophan, designed as: ON switch for tryptophan

Sequence | apparent Kd [1] | apparent Kd [2] | apparent Kd [3] | apparent Kd [4] | further results
GGUUCCGCUAAGGUGAAACAUGAGGAUCACCCAUGUCAAUCUGAGGAUAUUUAUCUCGACGAGGCAAAGAAGGCAGACUCGCGG | 0.00953 µM | 0.0148 µM |  |  | 
AAGGAAUAUGAGGAUAUUGAUGCGAAACCUACUCAAGAAGGCAUAACAUGAGGAUCACCCAUGUGACCCUUAUA | 0.0194 µM | 0.0344 µM |  |  | 
CUUGAACCAUCACAUGAGGAUCACCCAUGUAGACUAUAAACUGAGGAUAUCACAGCGAGCAGUCAUGAGAAGGCAGAAUGACGG |  |  | 0.0153 µM | 0.0136 µM | 
AUGUCGCAAUGGAAAAGACAUGAGGAUCACCCAUGUCAGCGUAGAAGGACCUUGUCGACUAAUGGGUAGGAUAUACGAGAAUCC |  |  | 0.00679 µM | 0.0072 µM | 
CUGUUCGUAGGAUAUACUGAAACACGGGACAUUCUGAUUAGACAUGAGGAUCACCCAUGUAGAAGGACGCACGU | 0.0174 µM | 0.0169 µM |  |  | 
ACCUGGUGUAAGAAGGAGCAGAUAUAACGGUCGCUAGGAUAUUACCCUUCAAAAUGGGAUCUCACAUGAGGAUCACCCAUGUUA | 0.143 µM | 0.218 µM |  |  | 
ACACAUAAUCUCGGACAUGAGGAUCACCCAUGUGUCACAAUCAGAAGGCACACUUGACAAGGGAGUGAGGAUAUGAAUACAUUA | 0.124 µM | 0.0327 µM |  |  | 
CAUGAGAGAUUGUUUUGUGACUCUAACGAUACCAGAGUAGGACUUCUCCCUUGGCAGCGUGUGACAUGAGGAUCACCCAUGUCCA |  |  |  |  | apparent Kd [5]: 0.0106 µM; apparent Kd [6]: 0.0117 µM
AGUGCAAUAUAGAAGGCCCAAACAUGAGGAUCACCCAUGUAGGUGUCACUGGUAGUGAAGGCUCGGGAGGAUAUAUCAUCCACA |  |  | 0.0329 µM | 0.0307 µM | 
UUAAUCGUGCAUGAUACCAGUAUCCGUAGAUACAUGAGGAUCACCCAUGUCUGGUUGGAAUACCCUUGGCAGCAUGGGUUGAGGA |  |  |  |  | apparent Kd [7]: 0.242 µM; apparent Kd [8]: 0.249 µM
AGUACGUCAGGAUAUCGCGUACGAAACAUGAGGAUCACCCAUGUGGUGCCGUGGCUCUAUCGAGAAGGGACUUGGC | 0.0133 µM | 0.0126 µM |  |  | 
AAAAGUACAGGAUAUACAUGAGGAUCACCCAUGUCAGAAUAUAAUGAUAAGAAACUGAGUAGAAGGGUAACGAG | 0.0286 µM | 0.0203 µM |  |  | 
AACAUGUGAGGAUAUAGUCAAAAUAGCACAAGUAACAUAAACUAGAAGGCACAUGAGGAUCACCCAUGUGAAUA | 0.0079 µM | 0.0106 µM |  |  | 
AUCGUGCCAAGAGGAUAUCACCAUUCAAUACCCACAUGAGGAUCACCCAUGUAUGCAGUGUUCCGUGAGAAGGCUUGCAUACCA |  |  | 0.113 µM | 0.0194 µM | 
CGUACAAUUAAGAAGGGACAUUGCUAUAGACUGUCAGGAUAUUAUGUACAUGAGGAUCACCCAUGUAGUAGUCAAGGGUCGGAA | 0.0167 µM | 0.0617 µM |  |  | 
UACCCUCGAGGAUAUUAGCUAGCGAACAUGAGGAUCACCCAUGUGCAUCUUCCCAGCCGUUAAGAAGGCGAUUACC | 0.0931 µM | 0.0792 µM |  |  | 
UCGAGUACGGUGAGGAUAUCAUGAGGAUUACUACAAGAGAAGGCACAUGAGGAUCACCCAUGUGGCGACCAUUC | 0.00628 µM | 0.00632 µM |  |  | 
AAACCCAAAGUUAGGAUAUGCAUUGCCGGCCCUGUGCAGAAGGAACAUGAGGAUCACCCAUGUACUGGUGUUCG | 0.0427 µM | 0.103 µM |  |  | 
CUAAUGGAAGGAUAUACAUGAGGAUCACCCAUGUUUAAGUGAUUAGCGAAUUGUCAACGUAGAAGGUCCAAUUA | 0.0426 µM | 0.0843 µM |  |  | 
AUCAGUGGCUAGGAUAUGUUAGUCAGAUAUACAACAGAAGGAGCGACAUGAGGAUCACCCAUGUUACAGUGGAG | 0.013 µM | 0.0222 µM |  |  | 
CCAAAAUCGAAGAAGGCUAUGCGUACCAAUCUUAGAGGAUAUUCGACCUUAGCUAACAUGAGGAUCACCCAUGUGGGAAACACG | 0.028 µM | 0.0195 µM |  |  | 
GGUUGGUCGCAGGAUACCAGUCCACCCGUGAUACUGCUAAACAUGAGGAUCACCCAUGUCGACCCUUGGCAGCCUGUCCAUGCGU |  |  |  |  | apparent Kd [5]: 0.0163 µM; apparent Kd [6]: 0.124 µM
CUCCUGGAAGGAUAUGUGUUUCAGGACAUGAGGAUCACCCAUGUAGAACCUCUCUCCCGCACAGAAGGUCCAUUGU | 0.0743 µM | 0.247 µM |  |  | 
UCUGGUAUGACGGCCGCCACUAGAUCGUGAGAAGCCUGCAUACAUGAGGAUCACCCAUGUCUCACUAGGACCGGGUCAUUCCAAU |  |  |  |  | apparent Kd [9]: 0.0661 µM; apparent Kd [10]: 0.0223 µM
CCCAAUUUCCGAGAUAUGGGUCCAACUAAACGAGGACCGGUACGGCCGCCACUCGACUACAAACAUGAGGAUCACCCAUGUAAAG |  |  |  |  | apparent Kd (designed as: OFF switch for tryptophan, no ligand): 0.017 µM; apparent Kd (ligand present: tryptophan, designed as: OFF switch for tryptophan): 0.0174 µM
GUUUCACAUGAGGAUCACCCAUGUCAAUGCACUGUAGGAUAUGGUUGGUUUCCGCAGCGGCCAGAAGGACAAAUAU |  |  | 0.0512 µM | 0.0335 µM | 
GUGUCGCGUACAGGAUAUGCUUAGGCGCUGCCCUCACAUGAGGAUCACCCAUGUAGUUUCCGCAGGCAGAAGGGUACUGACGUC | 0.00967 µM | 0.0162 µM |  |  | 

Sequence | apparent Kd [1] | apparent Kd [2] | apparent Kd [3] | apparent Kd [4] | further results
AGUACCGUACGGAAAACAUGAGGAUCACCCAUGUCUAAUUAGAAGGAUAUGCUCUGUAAAUCGACGCAGAAGGUCAGCUAGAAU |  |  | 0.0225 µM | 0.019 µM | 
CUAAGCUCGGACAAGGAUAUUAAUUACUAGACAUGAGGAUCACCCAUGUCAACAGACUGGAGGAUUAAGAAGGUGAUUGAAAACCC |  |  | 0.0218 µM | 0.0194 µM | 
GCCCGGACACAAGGAUAUCAGACCAAUACAUGAGGAUCACCCAUGUCGGGCCUCUAAGUACGACCUGAGAAGGUGUCUCCCAGU | 0.421 µM | 0.345 µM |  |  | 
GAAAAGGACAAAGGAUAUGGGUAGGCAAUCAAUCCAGAAGGUAGACCAGGCAACCUAAACAAACAUGAGGAUCACCCAUGUUAG |  |  | 0.0166 µM | 0.0143 µM | 
CAGACCCGGAAGAAGGAGGAGACAUAAACACGCCUAGGAUAUACGCCUGAAUAAACGUAAACAUGAGGAUCACCCAUGUCAAAC |  |  | 0.0095 µM | 0.0084 µM | 
UUUAUGUCAGGAUAUCCAACACUAUGGGAAAGUAAAUAUAGGGAGAAGGGACAUGAGGAUCACCCAUGUCAACA | 0.00812 µM | 0.00859 µM |  |  | 
UCUCACAUGAGGAUCACCCAUGUGUGCGGUCGAGGACCGGUACGGCCGCCACUCGAAUCCUUCCGCGAGAAGAUUGUACGACGGC |  |  |  |  | apparent Kd [9]: 0.0762 µM; apparent Kd [10]: 0.0652 µM
GUCUCAGACCGAGAUACCAGCUGGGUUUCCCACAUGAGGAUCACCCAUGUAUUCAGAUUAAGCCCUUGGCAGCUCAUCUAGGUCC |  |  |  |  | apparent Kd [7]: 0.0158 µM; apparent Kd [8]: 0.0209 µM
GUACCACAGUCGGCCGCCACUAAGUUGUAUUCCAGCAGGACGAAACAUGAGGAUCACCCAUGUCCUAGGACCGGGACUUCCGUCG |  |  |  |  | apparent Kd [9]: 0.0212 µM; apparent Kd [10]: 0.0216 µM
CGAUGACAUGAGGAUCACCCAUGUUGCGGUAUUCAAGGAUAUCCUGAGUUUUCAAGCAUUGGAGAAGGUGAUUUCG |  |  | 0.0301 µM | 0.0261 µM | 
CACGCUCACCAGAAGGCAGAGCAUAAAUGACAUGAGGAUCACCCAUGUACGCAGGAGAUCGGGUCUGAGGAUAUGGCAAUAGGC |  |  | 0.0214 µM | 0.0205 µM | 
UAGGACAUCCAGAAGGUAACCCAAUGAUAUAACACAUGAGGAUCACCCAUGUUGAAUCAGAGACUUAAGGAUAUGGUUGAUCUU |  |  | 0.0231 µM | 0.0135 µM | 
UGGGAGUGAGGAUAUGUAUAUCUCAGGGCCGAGGAGAUGAAACAGAAGGCACAUGAGGAUCACCCAUGUUAUGA | 0.0253 µM | 0.0299 µM |  |  | 
GCCGACCUCACAUGAGGAUCACCCAUGUGCCGGAAACUACUGAGAAGGGCUCUAAUUCCAGGCGAGCAGGAUAUCAUAAAAUAG |  |  | 0.0174 µM | 0.00878 µM | 
AUAUGAGGAGUGAGGAUAUGAAUCUAACAGAAUAAUCAGAAGGCACAUGAGGAUCACCCAUGUAAAUAUAUGGU | 0.0106 µM | 0.0115 µM |  |  | 
CUCCUCACCGUGAGGAUAUAGUAUUCCGGUUGUUACUAGAAGGCACAUGAGGAUCACCCAUGUUACGGUUCCCA | 0.0134 µM | 0.0506 µM |  |  | 
GUAUGCCACAGGGACAUGAGGAUCACCCAUGUAAAUACGGAUAGAAGGCGACGAGCGUAGCUCUUCGAGGAUAUAUGCUUUUUG | 0.0315 µM | 0.0342 µM |  |  | 
AGCGUGGAUAAAGGAUAUGUACCGGUAACUACAUGAGGAUCACCCAUGUCUUCAGGCCAAAACCGACAGAAGGUUACUUAUCGC | 0.0217 µM | 0.0207 µM |  |  | 
GAUCAUUUAGUGAGGAUAUGUCUCCUGCAAAGUCGACAGAAGGCACAUGAGGAUCACCCAUGUUCGCUUCGGAU | 0.005 µM | 0.00575 µM |  |  | 
UUCAUUCGAACCAAGGAUAUGUGAUAAGUUACAUGAGGAUCACCCAUGUAUCAGUACAUCAACAGACAGAAGGUGGUGCAUAGUCA |  |  | 0.00714 µM | 0.00657 µM | 
GUAUUACAUGAGGAUCACCCAUGUGCGCCGCGUCAAGGAUAUGUAUCGUACGUGUAGUAAACAGAAGGUGACGGAU |  |  | 0.17 µM | 0.0712 µM | 
GGACAACAUGAGGAUCACCCAUGUCCUGAUACCAGUCAGCGCAGUGACCCUUGGCAGCAGACGGAUACGAAAUAACUGAGAGAUA |  |  |  |  | apparent Kd [7]: 0.0406 µM; apparent Kd [8]: 0.0421 µM
GACCGGUAUCCAGGAUAUGCAAUUAUUUACAUGAGGAUCACCCAUGUCGCAAGAGUAGGGGUGUAGCAGAAGGGGACAACAGCA | 0.0707 µM | 0.0627 µM |  |  | 
GUCAUGUCAGGAUAUCGUUCGGAGUGCGAUUCCCUCUGCCGCGAGAAGGGACAUGAGGAUCACCCAUGUUCGAA | 0.0168 µM | 0.0437 µM |  |  | 
CUACCUACAGGAUAUACAUGAGGAUCACCCAUGUUUCAACGUGGAACAGGUUGAACAUGUAGAAGGGAAUCGUU | 0.0204 µM | 0.0172 µM |  |  | 
UACCGCUACAUAGGAUAUGGAGGAUGUAUGAAACACAUGAGGAUCACCCAUGUCAUCUGCACACGCCAGAAGGAUGGAAGAAAA |  |  | 0.0134 µM | 0.00713 µM | 
AUCCGUGCAGCAAAUGGAGUGACAUGAGGAUCACCCAUGUAUGAGGAUAUGGCUCCGCCAGGGUACCAGAAGGCAUAAGGGAGG |  |  | 0.908 µM | 0.627 µM | 
